HIV Rev-RRE inh – HIV-1 Rev-RRE binding inhibitors, primary screen, biochemical, FRET, protein-RNA interaction; P05866; Rev peptide-RRE RNA binding; inhibition, % at 8 µM; 0.79% of 97,000 active; AID 704, 2007;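 active means inhibition above the screen-wide mean plus 3 SD, cut at about 35% in these data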;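 further: 0% = median DMSO wells and 100% = median Neomycin B control wells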
Target sequence (P05866 whole entry, looked up): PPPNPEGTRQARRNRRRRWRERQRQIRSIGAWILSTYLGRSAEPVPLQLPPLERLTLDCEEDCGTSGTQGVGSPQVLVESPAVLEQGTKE
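Test system: labelled RRE RNA duplex and labelled Rev peptide. Times: 5 min compound–RNA preincubation, then 15 min with peptide, 25 °C. Doses: single-dose 8 µM. Measured by: FRET, excitation 480 nm, emission 540 nm donor and 671 nm acceptor. Measure: % inhibition of FRET ratio versus controls.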
Phagocyt inh – inhibitors of macrophage phagocytosis, primary screen, imaging, J774A.1 cells, IgG beads. inhibition, % at 5 µM. 0.07% of 110,000 active. J774A.1 macrophage IgG-bead phagocytosis;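 active means inhibition above the mean of the plate negative controls plus 5 SD, cut at about 13% in these data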;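 further: phagocytic index as fraction of beads internalized from green versus red external bead signal; plate controls were DMSO negative control for no effect and cytochalasin-D positive control for full effect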
PTK2B oligo ant – antagonists of Pyk2 self-association, primary screen, Q293 cells, FERM NanoBiT luminescence, HTS; 0.83% of 99,000 active; hits give low values; AID 1347419, 2020; z-score (the deposit names both 25 µM and 10 µM);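 active means Z-score of -3 or lower, scaled per plate to the spread of control and sample wells; inactive means z-score above -3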;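 further: negative z-score means lost luminescence so less FERM oligomerization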
Measles CPE – compounds protecting cells from measles virus cytopathic effect, primary screen, measles RdRp inhibitor project, single point, MLSMR library, absorbance; Measles virus-infected cells, CPE protection; protection (pct of control), % at 4 µM; 1.5% of 140,000 active; in the data active means protection mostly above about 24%, no sharp cut-off; inactive means mostly below about 26%
hDAT+cocaine – changed hDAT dopamine uptake under cocaine IC80, either direction, primary screen, cocaine antagonist project, cell-based, LLC-PK1 hDAT, [14C]-dopamine uptake, MLSMR. AID 449768, 2010. LLC-PK1 hDAT cells, [14C]-dopamine uptake with cocaine IC80; actives deviate in either direction. B-score at 10 µM. 1.3% of 110,000 active;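 active means Z score or B-score, a plate-position-corrected score, falls beyond the plate's 99.7% confidence bounds, in either direction; inactive means both scores lie inside the 99.7% bounds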;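 further: scored against the spread of the other compound wells on the same plate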
Cav32 inh – Cav3.2 calcium influx blockers – cell-based, Fluo-4 calcium fluorescence, FDSS, MLSMR library, primary screen | Voltage-dependent T-type calcium channel subunit alpha-1H (Homo sapiens), O95180 | Cav3.2-expressing cells; hits give low values | B-score at 10 µM | 4% of 100,000 active | AID 449739, 2010;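 active means single-dose well whose peak fluorescence ratio is a statistical outlier from its plate by either plate-standardised score or position-corrected B-score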
Active calls of the source: *; / = no result given; [ ] = remark or other dose. Compounds with a hit are over-represented: about 5.9% of the library has one in this group of screens.

SMILES	HIV Rev-RRE inh	Phagocyt inh	PTK2B oligo ant	Measles CPE	hDAT+cocaine	Cav32 inh
C=CCc1c(C)c(C#N)c2nc3ccccc3n2c1NCCN(C)C	1.1	0.2	-0.09	1.4	2.71*	2.03
CCOC(=O)C1=C(CSc2nc3c(cc2C#N)CN(C)CC3)OC(N)=C(C#N)C1c1ccccc1 (stereo not given)	57.4*	-1.0	-0.66	12.5	1.27	-0.468
CN(C)C(=O)COC(=O)c1ccccc1Nc1ccc(SC(F)F)cc1	/	-2.6	/	18.4	/	/
CCOC(=O)c1c(CC(C)C)csc1NC(=O)COC(=O)c1cc(OC)c(OC)cc1[N+](=O)[O-]	/	-3.6	/	26.8	/	/
COc1ccc(C(C)(C)C)cc1NC(=O)C1C2C=CC(C2)C1C(=O)O (stereo not given)	1.4	-0.8	0.16	33.8*	-0.403	-1.15
CCOc1cc(N2CCOCC2)c(OCC)cc1NC(C)C(=O)N1CCC(C)CC1 (stereo not given)	/	-10.1	/	3.2	/	/
O=C1NC(c2ccccc2)=C(c2nc3ccccc3s2)C(c2ccc(F)cc2)N1 (stereo not given)	2.5	/	-3.16*	6.7	2.36	-5.06
Cc1oc2cc(OCc3cnn(-c4ccccc4)c3)ccc2c(=O)c1Oc1ccccc1F	/	-5.8	/	30.1	/	/
CCOC(=O)C1=C(CSc2nc3c(cc2C#N)CCC3)OC(N)=C(C#N)C1c1ccccc1 (stereo not given)	21.0	/	-0.12	5.2	0.226	-5.12*
O=C(NCCCN1CCN(Cc2ccccc2)CC1)c1nnc(Cc2c(F)cccc2Cl)o1	5.3	-1.4	0.32	39.0*	0.796	0.281
CC(C)(C)c1ccc(OCC(=O)NC2CCS(=O)(=O)C2)cc1 (stereo not given)	0.4	9.9	0.71	2.7	0.207	0.367
COCCN=C1Sc2nc3ccc(C)cc3cc2CN1Cc1ccco1	3.2	1.0	1.69	6.3	3.17*	-1.73
COC(=O)c1ccc(CSc2nnc(-c3c[nH]c4ccccc34)n2-c2ccccc2)cc1	/	-7.0	/	53.8*	/	/
Cc1ccc(N2C(=O)N(CC(=O)NC(c3ccccc3)c3ccccc3)C(=O)C2C)cc1 (stereo not given)	4.3	-0.7	0.07	3.3	0.00619	-10.3*
CCc1nnc(NS(=O)(=O)c2ccc(NC(=O)/C=C/c3ccc(OC)cc3OC)cc2)s1	/	2.4	/	20.9	/	/
COC(=O)C1=C(C)N(CCCC(=O)O)C(=O)NC1c1ccccc1OS(=O)(=O)c1ccc([N+](=O)[O-])cc1 (stereo not given)	/	/	/	/	-0.136	1.12
Cc1ccc(-c2nc3ccc(NS(=O)(=O)c4ccccc4)cc3[nH]2)o1	1.9	142.8*	-0.83	4.1	0.815	/
CCN(CC)S(=O)(=O)c1cc(NS(=O)(=O)c2ccccc2)ccc1C	/	-9.7	/	5.1	/	/
COc1cccc(OCC(O)CN2CCC(Cc3ccccc3)CC2)c1 (stereo not given)	1.9	1.5	0.5	20.6	-1.31	-4.22*
O=C(Cc1cccc(C(F)(F)F)c1)NCc1ccc(Cl)cc1Cl	/	-9.7	-0.58	8.0	/	/
CCOc1ccccc1NC(=O)c1cc(C(=O)c2cc(OC)ccc2O)coc1=N	/	/	/	2.0	/	/
COC(=O)C1=C(CSc2nc3c(cc2C#N)CN(C)CC3)OC(N)=C(C#N)C1c1ccccc1F (stereo not given)	53.6*	/	0.13	7.2	-1.14	-0.551
COc1ccc(C(=O)Nc2oc(-c3ccccc3)c(-c3ccccc3)c2C#N)cc1	3.9	/	-2.87	22.6	0.889	-6.99*
O=S(=O)(NCc1cc(-c2ccccc2Cl)no1)c1ccc(Cl)cc1	13.9	/	0.52	7.4	-0.292	-7.18*
CCn1c(=O)n(Cc2ccco2)c(=N)c2c3c(sc21)COC(C)(C)C3	-3.0	-1.2	0.41	29.6	-0.86	0.165
SMILES	HIV Rev-RRE inh	Phagocyt inh	PTK2B oligo ant	Measles CPE	hDAT+cocaine	Cav32 inh
Cc1ccc(C(=O)c2coc3ccc(O)c(Cl)c23)cc1	0.3	-0.8	-1.56	6.3	1.11	-5.15*
N#CN=C1SCCS1	8.5	-0.6	0.04	23.2	0.0147	-4.45*
Cc1ccnc(SCCn2c(N3CCOCC3)nc3c2c(=O)n(C)c(=O)n3C)n1	7.5	/	/	/	/	/
CCOC(=O)Cc1ccc(NS(=O)(=O)c2ccc(SC)cc2)cc1	6.8	0.7	-0.63	14.0	1.48	-6.19*
Brc1ccc(CNCc2cccs2)cc1	/	-4.0	/	18.9*	/	/
CCOc1ccc(C(=O)O)cn1	/	/	/	/	0.0556	1.66
c1ccc(C(c2ccccc2)N2CCN(Cc3nnnn3C3CCCC3)CC2)cc1	-0.3	-0.4	-1.51	37.4	1.28	/
O=C(NC1CCCCCC1)C1CCN(c2nc3ccccc3o2)CC1	11.8	-3.0	-0.26	32.3*	/	/
O=C(NCCc1csc(-c2cccnc2)n1)c1cccs1	/	/	/	7.3	/	/
CCN(CC)S(=O)(=O)c1ccc2c(c1)nc(CCC(=O)Nc1cccc(C(F)(F)F)c1)n2CC	7.2	-2.4	-0.57	4.1	0.0184	0.224
O=C(CSc1nnc(-c2cccs2)n1-c1ccccc1)N1CCCC1	1.9	/	0.47	14.8	0.656	0.0525
COc1cccc(N2CC(C(=O)Nc3ccc(C(=O)OC(C)C)cc3)CC2=O)c1 (stereo not given)	12.9	3.6	-0.64	10.1	3.21*	-4.56*
COC(=O)c1ccccc1NC(=O)c1cc([N+](=O)[O-])nn1Cc1ccccc1	/	-12.4	/	3.9	/	/
CCNc1ccc(Br)cc(C(=O)/C=C/c2ccc(Cl)cc2)c1=O	/	2.3	/	9.9	/	/
O=C(CSc1nc2ccccc2s1)NCCOc1ccc(Cl)cc1	8.0	/	1.33	4.2	-0.0209	-6.19*
CC(C)c1ccc2c(c1)C(c1ccc(N3CCOCC3)cc1)=NNC(c1cccs1)=N2	-0.5	/	-0.51	14.6	-0.298	-5.05
CCc1cc2c(=O)c(-c3ccc4c(c3)OCCO4)coc2cc1OC(=O)c1ccco1	3.6	0.0	-3.53*	9.4	1.38	-0.00988
CC1=C(C(=O)OCC(C)C)C(c2cccs2)NC(=S)N1 (stereo not given)	/	-7.9	/	7.1	/	/
COC(=O)c1cc(OC)c(OC)cc1NC(=O)C(C)c1ccc([N+](=O)[O-])cc1 (stereo not given)	/	-8.9	/	2.6	/	/

High-throughput results from PubChem BioAssay.
